Values after ≈ are worked out from the molar mass of the structure shown.
Key:
Assay type in all cases: functional
Streptococcus pneumoniae [1] = assay: Antibacterial activity against penicillin intermediate-resistant Streptococcus pneumoniae isolate I1 by agar dilution method
Summary of the method: (§1)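 MIC determined by agar dilution on Mueller–Hinton agar against clinically isolated penicillin-intermediate-resistant S. pneumoniae.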

Staphylococcus aureus [2] = assay: Antibacterial activity against methicillin-susceptible Staphylococcus aureus ATCC 29213 by agar dilution method
Summary of the method: (§2)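 MIC determined by agar dilution on Mueller–Hinton agar against reference strains.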

Staphylococcus aureus [3] = assay: Antibacterial activity against methicillin-resistant Staphylococcus aureus 1 by agar dilution method
Summary of the method: (§3)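 MIC determined by agar dilution on Mueller–Hinton agar against clinical strains of methicillin-resistant S. aureus.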

Staphylococcus aureus [4] = assay: Antibacterial activity against methicillin-resistant Staphylococcus aureus 2 by agar dilution method; summary of the method: as §3
Staphylococcus aureus [5] = assay: Antibacterial activity against methicillin-resistant Staphylococcus aureus 3 by agar dilution method; summary of the method: as §3
Staphylococcus aureus [6] = assay: Antibacterial activity against methicillin-susceptible Staphylococcus aureus isolate 1 by agar dilution method
Summary of the method: (§4)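 MIC determined by agar dilution on Mueller–Hinton agar against clinically isolated methicillin-susceptible S. aureus.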

Staphylococcus aureus [7] = assay: Antibacterial activity against methicillin-susceptible Staphylococcus aureus isolate 2 by agar dilution method; summary of the method: as §4
Staphylococcus aureus [8] = assay: Antibacterial activity against methicillin-susceptible Staphylococcus aureus isolate 3 by agar dilution method; summary of the method: as §4
Streptococcus pneumoniae [9] = assay: Antibacterial activity against Streptococcus pneumoniae ATCC 49619 by agar dilution method; settings: ATCC49619; summary of the method: as §2
Streptococcus pneumoniae [10] = assay: Antibacterial activity against penicillin intermediate-resistant Streptococcus pneumoniae isolate I2 by agar dilution method; summary of the method: as §1
Streptococcus pneumoniae [11] = assay: Antibacterial activity against penicillin intermediate-resistant Streptococcus pneumoniae isolate I3 by agar dilution method; summary of the method: as §1
Streptococcus pneumoniae [12] = assay: Antibacterial activity against penicillin-susceptible Streptococcus pneumoniae isolate S1 by agar dilution method
Summary of the method: (§5)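 MIC measured by agar dilution on Mueller–Hinton agar. Strains were a reference culture and clinically isolated strains. The pneumococcal isolates were penicillin-susceptible clinical isolates.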

Streptococcus pneumoniae [13] = assay: Antibacterial activity against penicillin-susceptible Streptococcus pneumoniae isolate S2 by agar dilution method; summary of the method: as §5
Streptococcus pyogenes [14] = assay: Antibacterial activity against Streptococcus pyogenes ATCC 8668 by agar dilution method; summary of the method: as §5
Streptococcus pyogenes [15] = assay: Antibacterial activity against Streptococcus pyogenes isolate 1 by agar dilution method; summary of the method: as §5
Streptococcus pyogenes [16] = assay: Antibacterial activity against Streptococcus pyogenes isolate 2 by agar dilution method; summary of the method: as §5
Streptococcus pyogenes [17] = assay: Antibacterial activity against Streptococcus pyogenes isolate 3 by agar dilution method; summary of the method: as §5

CC[C@H]1OC(=O)[C@H](C)C(=O)[C@H](C)[C@@H](O[C@@H]2O[C@H](C)C[C@H](N(C)C)[C@H]2O)[C@](C)(OC)C[C@@H](C)/C(=N\OC/C=C/c2cccs2)[C@H](C)[C@@H](O)[C@]1(C)O showed an MIC (Streptococcus pneumoniae [1]) of 32 mg/L (≈ 44.1 µM), an MIC (Staphylococcus aureus [2]) of 0.5 mg/L (≈ 0.69 µM) and an MIC (Staphylococcus aureus [3]) of 128 mg/L (≈ 177 µM). The MIC (Staphylococcus aureus [4]) was 128 mg/L (≈ 177 µM), the MIC (Staphylococcus aureus [5]) was 0.25 mg/L (≈ 0.345 µM) and the MIC (Staphylococcus aureus [6]) was 0.5 mg/L (≈ 0.69 µM). For the same molecule, the MIC (Staphylococcus aureus [7]) was 0.25 mg/L (≈ 0.345 µM), the MIC (Staphylococcus aureus [8]) was 0.25 mg/L (≈ 0.345 µM) and the MIC (Streptococcus pneumoniae [9]) was 0.06 mg/L (≈ 0.0828 µM). For the same molecule, the MIC (Streptococcus pneumoniae [10]) was 0.125 mg/L (≈ 0.172 µM), the MIC (Streptococcus pneumoniae [11]) was 0.125 mg/L (≈ 0.172 µM) and the MIC (Streptococcus pneumoniae [12]) was 0.06 mg/L (≈ 0.0828 µM). For the same molecule, the MIC (Streptococcus pneumoniae [13]) was 0.06 mg/L (≈ 0.0828 µM), the MIC (Streptococcus pyogenes [14]) was 0.06 mg/L (≈ 0.0828 µM) and the MIC (Streptococcus pyogenes [15]) was 0.06 mg/L (≈ 0.0828 µM). For the same molecule, the MIC (Streptococcus pyogenes [16]) was 0.06 mg/L (≈ 0.0828 µM) and the MIC (Streptococcus pyogenes [17]) was 0.06 mg/L (≈ 0.0828 µM).

Molecule CC[C@H]1OC(=O)[C@H](C)C(=O)[C@H](C)[C@@H](O[C@@H]2O[C@H](C)C[C@H](N(C)C)[C@H]2O)[C@](C)(OC)C[C@@H](C)/C(=N\OC/C=C/c2cnc3ccccc3c2)[C@H](C)[C@@H](O)[C@]1(C)O has an MIC (Streptococcus pneumoniae [1]) of 64 mg/L (≈ 83.1 µM), an MIC (Staphylococcus aureus [2]) of 0.25 mg/L (≈ 0.325 µM) and an MIC (Staphylococcus aureus [3]) of 128 mg/L (≈ 166 µM). The MIC (Staphylococcus aureus [4]) was 128 mg/L (≈ 166 µM), the MIC (Staphylococcus aureus [5]) was 0.25 mg/L (≈ 0.325 µM) and the MIC (Staphylococcus aureus [6]) was 0.25 mg/L (≈ 0.325 µM). The MIC (Staphylococcus aureus [7]) was 0.25 mg/L (≈ 0.325 µM), the MIC (Staphylococcus aureus [8]) was 0.25 mg/L (≈ 0.325 µM) and the MIC (Streptococcus pneumoniae [9]) was 0.06 mg/L (≈ 0.0779 µM). The MIC (Streptococcus pneumoniae [10]) was 0.06 mg/L (≈ 0.0779 µM), the MIC (Streptococcus pneumoniae [11]) was 4 mg/L (≈ 5.19 µM) and the MIC (Streptococcus pneumoniae [12]) was 0.06 mg/L (≈ 0.0779 µM). The MIC (Streptococcus pneumoniae [13]) was 0.06 mg/L (≈ 0.0779 µM), the MIC (Streptococcus pyogenes [14]) was 0.06 mg/L (≈ 0.0779 µM) and the MIC (Streptococcus pyogenes [15]) was 0.06 mg/L (≈ 0.0779 µM). The MIC (Streptococcus pyogenes [16]) was 0.06 mg/L (≈ 0.0779 µM) and the MIC (Streptococcus pyogenes [17]) was 0.06 mg/L (≈ 0.0779 µM).

CC[C@H]1OC(=O)[C@H](C)C(=O)[C@H](C)[C@@H](O[C@@H]2O[C@H](C)C[C@H](N(C)C)[C@H]2O)[C@](C)(OC)C[C@@H](C)/C(=N\OC/C=C/c2ccc3[nH]ccc3c2)[C@H](C)[C@@H](O)[C@]1(C)O was tested, and the MIC (Streptococcus pneumoniae [1]) was 32 mg/L (≈ 42.2 µM), the MIC (Staphylococcus aureus [2]) was 1 mg/L (≈ 1.32 µM) and the MIC (Staphylococcus aureus [3]) was 128 mg/L (≈ 169 µM). It also gave an MIC (Staphylococcus aureus [4]) of 128 mg/L (≈ 169 µM), an MIC (Staphylococcus aureus [5]) of 1 mg/L (≈ 1.32 µM) and an MIC (Staphylococcus aureus [6]) of 1 mg/L (≈ 1.32 µM). The MIC (Staphylococcus aureus [7]) was 1 mg/L (≈ 1.32 µM), the MIC (Staphylococcus aureus [8]) was 1 mg/L (≈ 1.32 µM) and the MIC (Streptococcus pneumoniae [9]) was 0.25 mg/L (≈ 0.33 µM). It also gave an MIC (Streptococcus pneumoniae [10]) of 0.25 mg/L (≈ 0.33 µM), an MIC (Streptococcus pneumoniae [11]) of 0.25 mg/L (≈ 0.33 µM) and an MIC (Streptococcus pneumoniae [12]) of 0.06 mg/L (≈ 0.0792 µM). It also gave an MIC (Streptococcus pneumoniae [13]) of 0.06 mg/L (≈ 0.0792 µM), an MIC (Streptococcus pyogenes [14]) of 0.25 mg/L (≈ 0.33 µM) and an MIC (Streptococcus pyogenes [15]) of 0.06 mg/L (≈ 0.0792 µM). For the same molecule, the MIC (Streptococcus pyogenes [16]) was 0.25 mg/L (≈ 0.33 µM) and the MIC (Streptococcus pyogenes [17]) was 0.25 mg/L (≈ 0.33 µM).

CC[C@H]1OC(=O)[C@H](C)C(=O)[C@H](C)[C@@H](O[C@@H]2O[C@H](C)C[C@H](N(C)C)[C@H]2O)[C@](C)(OC)C[C@@H](C)/C(=N\OC/C=C/c2ccc3c(c2)CCC3=O)[C@H](C)[C@@H](O)[C@]1(C)O was tested, and the MIC (Streptococcus pneumoniae [1]) was 64 mg/L (≈ 82.8 µM), the MIC (Staphylococcus aureus [2]) was 1 mg/L (≈ 1.29 µM) and the MIC (Staphylococcus aureus [3]) was 128 mg/L (≈ 166 µM). It also gave an MIC (Staphylococcus aureus [4]) of 128 mg/L (≈ 166 µM), an MIC (Staphylococcus aureus [5]) of 1 mg/L (≈ 1.29 µM) and an MIC (Staphylococcus aureus [6]) of 1 mg/L (≈ 1.29 µM). For the same molecule, the MIC (Staphylococcus aureus [7]) was 1 mg/L (≈ 1.29 µM), the MIC (Staphylococcus aureus [8]) was 1 mg/L (≈ 1.29 µM) and the MIC (Streptococcus pneumoniae [9]) was 0.25 mg/L (≈ 0.323 µM). The MIC (Streptococcus pneumoniae [10]) was 0.25 mg/L (≈ 0.323 µM), the MIC (Streptococcus pneumoniae [11]) was 8 mg/L (≈ 10.3 µM) and the MIC (Streptococcus pneumoniae [12]) was 0.06 mg/L (≈ 0.0776 µM). The MIC (Streptococcus pneumoniae [13]) was 0.06 mg/L (≈ 0.0776 µM), the MIC (Streptococcus pyogenes [14]) was 0.25 mg/L (≈ 0.323 µM) and the MIC (Streptococcus pyogenes [15]) was 0.06 mg/L (≈ 0.0776 µM). The MIC (Streptococcus pyogenes [16]) was 0.25 mg/L (≈ 0.323 µM) and the MIC (Streptococcus pyogenes [17]) was 0.25 mg/L (≈ 0.323 µM).

CC[C@H]1OC(=O)[C@H](C)C(=O)[C@H](C)[C@@H](O[C@@H]2O[C@H](C)C[C@H](N(C)C)[C@H]2O)[C@](C)(OC)C[C@@H](C)/C(=N\OC/C=C/c2cccc(C3OCCO3)c2)[C@H](C)[C@@H](O)[C@]1(C)O was tested, and the MIC (Streptococcus pneumoniae [1]) was 64 mg/L (≈ 80.9 µM), the MIC (Staphylococcus aureus [2]) was 0.5 mg/L (≈ 0.632 µM) and the MIC (Staphylococcus aureus [3]) was 128 mg/L (≈ 162 µM). It also gave an MIC (Staphylococcus aureus [4]) of 128 mg/L (≈ 162 µM), an MIC (Staphylococcus aureus [5]) of 1 mg/L (≈ 1.26 µM) and an MIC (Staphylococcus aureus [6]) of 1 mg/L (≈ 1.26 µM). It also gave an MIC (Staphylococcus aureus [7]) of 1 mg/L (≈ 1.26 µM), an MIC (Staphylococcus aureus [8]) of 0.5 mg/L (≈ 0.632 µM) and an MIC (Streptococcus pneumoniae [9]) of 0.25 mg/L (≈ 0.316 µM). For the same molecule, the MIC (Streptococcus pneumoniae [10]) was 0.25 mg/L (≈ 0.316 µM), the MIC (Streptococcus pneumoniae [11]) was 0.25 mg/L (≈ 0.316 µM) and the MIC (Streptococcus pneumoniae [12]) was 0.06 mg/L (≈ 0.0759 µM). It also gave an MIC (Streptococcus pneumoniae [13]) of 0.06 mg/L (≈ 0.0759 µM), an MIC (Streptococcus pyogenes [14]) of 0.25 mg/L (≈ 0.316 µM) and an MIC (Streptococcus pyogenes [15]) of 0.06 mg/L (≈ 0.0759 µM). The MIC (Streptococcus pyogenes [16]) was 0.25 mg/L (≈ 0.316 µM) and the MIC (Streptococcus pyogenes [17]) was 0.25 mg/L (≈ 0.316 µM).

CC[C@H]1OC(=O)[C@H](C)C(=O)[C@H](C)[C@@H](O[C@@H]2O[C@H](C)C[C@H](N(C)C)[C@H]2O)[C@](C)(OC)C[C@@H](C)/C(=N\OC/C=C/c2ccc3c(c2)OCO3)[C@H](C)[C@@H](O)[C@]1(C)O showed an MIC (Streptococcus pneumoniae [1]) of 64 mg/L (≈ 83.9 µM), an MIC (Staphylococcus aureus [2]) of 1 mg/L (≈ 1.31 µM) and an MIC (Staphylococcus aureus [3]) of 128 mg/L (≈ 168 µM). It also gave an MIC (Staphylococcus aureus [4]) of 128 mg/L (≈ 168 µM), an MIC (Staphylococcus aureus [5]) of 1 mg/L (≈ 1.31 µM) and an MIC (Staphylococcus aureus [6]) of 1 mg/L (≈ 1.31 µM). It also gave an MIC (Staphylococcus aureus [7]) of 0.5 mg/L (≈ 0.655 µM), an MIC (Staphylococcus aureus [8]) of 0.5 mg/L (≈ 0.655 µM) and an MIC (Streptococcus pneumoniae [9]) of 0.25 mg/L (≈ 0.328 µM). The MIC (Streptococcus pneumoniae [10]) was 0.25 mg/L (≈ 0.328 µM), the MIC (Streptococcus pneumoniae [11]) was 0.25 mg/L (≈ 0.328 µM) and the MIC (Streptococcus pneumoniae [12]) was 0.06 mg/L (≈ 0.0786 µM). It also gave an MIC (Streptococcus pneumoniae [13]) of 0.06 mg/L (≈ 0.0786 µM), an MIC (Streptococcus pyogenes [14]) of 0.25 mg/L (≈ 0.328 µM) and an MIC (Streptococcus pyogenes [15]) of 0.06 mg/L (≈ 0.0786 µM). It also gave an MIC (Streptococcus pyogenes [16]) of 0.25 mg/L (≈ 0.328 µM) and an MIC (Streptococcus pyogenes [17]) of 0.25 mg/L (≈ 0.328 µM).

Work on CC[C@H]1OC(=O)[C@H](C)[C@@H](O[C@H]2C[C@@](C)(OC)[C@@H](O)[C@H](C)O2)[C@H](C)[C@@H](O[C@@H]2O[C@H](C)C[C@H](N(C)C)[C@H]2O)[C@](C)(O)C[C@@H](C)C(=O)[C@H](C)[C@@H](O)[C@]1(C)O [ERYTHROMYCIN] yielded an MIC50 (Streptococcus pneumoniae [1]) greater than 128 µM, an MIC50 (Streptococcus pneumoniae [10]) greater than 128 µM and an MIC50 (Streptococcus pneumoniae [11]) greater than 128 µM.
